Test results as given in ChEMBL document CHEMBL4007422 (J Med Chem, 2017).
pIC50, pKi: −log10 of the molar value. Calls of active or inactive are those of the source. The calls are words filed in the database; no cut-off is given here.

Experiments:
[1] = biological target: T1, 5-hydroxytryptamine receptor 2C (Homo sapiens) (UniProt P28335); assay: Displacement of [3H]-Mesulergine from recombinant human 5-HT2C receptor expressed in HEK293 cell membranes after 180 mins by microbeta scintillation counting analysis
T1 sequence (whole entry): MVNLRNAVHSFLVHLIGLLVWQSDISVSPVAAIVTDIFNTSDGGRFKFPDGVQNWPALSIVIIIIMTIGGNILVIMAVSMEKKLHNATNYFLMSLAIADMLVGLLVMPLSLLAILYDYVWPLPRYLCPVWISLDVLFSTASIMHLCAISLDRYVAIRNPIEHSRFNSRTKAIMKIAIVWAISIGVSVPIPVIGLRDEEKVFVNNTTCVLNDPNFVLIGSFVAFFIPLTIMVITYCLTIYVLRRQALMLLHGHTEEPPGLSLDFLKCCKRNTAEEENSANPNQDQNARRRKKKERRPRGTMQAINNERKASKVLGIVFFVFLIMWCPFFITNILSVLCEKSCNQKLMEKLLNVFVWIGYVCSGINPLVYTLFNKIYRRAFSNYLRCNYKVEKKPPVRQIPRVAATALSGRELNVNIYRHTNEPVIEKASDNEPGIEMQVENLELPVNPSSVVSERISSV

[2] = Cmax in Wistar rat at 10 mg/kg, po by LC-MS/MS analysis; format: ADME, organism-based; design: dose 10 mg/kg, route oral; conditions: in vivo
[3] = biological target: 5-hydroxytryptamine receptor 7 (Rattus norvegicus) (UniProt P32305); assay: Binding affinity to recombinant rat 5-HT7 receptor expressed in CHOK1 cells assessed as inhibition of 5-HT stimulated cAMP accumulation after 4 hrs by luciferase reporter gene assay; format: cell-based
[4] = Half life in Wistar rat at 10 mg/kg, iv by LC-MS/MS analysis; format: ADME, organism-based; conditions: in vivo
Cytochrome P450 2D6 = Cytochrome P450 2D6 (Homo sapiens, UniProt P10635); assay: Inhibition of CYP2D6 in human liver microsomes in presence of NADPH by LC-MS/MS analysis
[5] = biological target: 5-hydroxytryptamine receptor 2A (Homo sapiens) (UniProt P28223); assay: Displacement of [3H]-Ketanserine from recombinant human 5-HT2A receptor expressed in CHOK1 cell membranes after 60 mins by microbeta scintillation counting analysis
[6] = Ratio of drug uptake in Wistar rat brain to plasma at 10 mg/kg, po by LC-MS/MS analysis; format: ADME, organism-based; conditions: read-out: BPR
[7] = biological target: 5-hydroxytryptamine receptor 4 (Homo sapiens) (UniProt Q13639); assay: Displacement of [3H]-GR113808 from recombinant human 5-HT4B receptor expressed in Chem1 cell membranes after 120 mins by microbeta scintillation counting analysis
Cytochrome P450 3A4 = Cytochrome P450 3A4 (Homo sapiens, UniProt P08684)
[8] = (§1) Oral bioavailability in Wistar rat at 10 mg/kg by LC-MS/MS analysis; format: ADME, organism-based; conditions: Wistar, in vivo
[9] = Clearance in Wistar rat at 10 mg/kg, iv by LC-MS/MS analysis; format: ADME, organism-based; conditions: in vivo
[10] = biological target: T2, 5-hydroxytryptamine receptor 1A (Homo sapiens) (UniProt P08908); assay: Displacement of [3H]-8-OH-DPAT from recombinant human 5-HT1A receptor expressed in HEK293 EBNA cell membranes after 120 mins by microbeta scintillation counting analysis
T2 sequence (whole entry): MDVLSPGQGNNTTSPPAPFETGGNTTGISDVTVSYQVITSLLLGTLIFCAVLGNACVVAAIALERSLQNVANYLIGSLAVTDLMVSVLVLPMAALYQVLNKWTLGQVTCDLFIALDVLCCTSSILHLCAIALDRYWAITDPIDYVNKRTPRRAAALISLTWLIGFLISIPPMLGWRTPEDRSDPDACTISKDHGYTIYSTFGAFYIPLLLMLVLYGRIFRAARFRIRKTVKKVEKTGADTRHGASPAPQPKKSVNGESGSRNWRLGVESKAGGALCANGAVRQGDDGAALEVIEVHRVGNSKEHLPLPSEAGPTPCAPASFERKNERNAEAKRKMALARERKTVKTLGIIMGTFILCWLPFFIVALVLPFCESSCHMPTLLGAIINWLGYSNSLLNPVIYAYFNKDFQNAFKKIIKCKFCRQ

Rattus norvegicus [11] = assay: Reversal of time-induced amnesia in Wistar rat at 10 mg/kg, po administered 60 mins prior to testing measured for 3 mins by object recognition test; format: functional, organism-based
In short: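 Time-induced object recognition task in rats. Oral dosing at 1, 3 and 10 mg/kg given 60 min before the test; vehicle water for injection 1 mL/kg p.o.; n = 7−12/group. Exploration of novel versus familiar object compared by paired t-test.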

[12] = Apparent volume of distribution in Wistar rat at 10 mg/kg, iv by LC-MS/MS analysis; format: ADME, organism-based; conditions: in vivo, read-out: Vz
[13] = (§2) AUC (0 to t) in Wistar rat at 10 mg/kg, po by LC-MS/MS analysis; format: ADME, organism-based; conditions: Wistar, in vivo
Rattus norvegicus [14] = assay: as §1; format: ADME, organism-based; conditions: in vivo
Rattus norvegicus [15] = assay: as §2; format: ADME, organism-based; conditions: in vivo
Rattus norvegicus [16] = assay: Increase in acetylcholine level in Wistar rat ventral hippocampus at 1 mg/kg, sc after 4 hrs in presence of 1 mg/kg of donepezil administered sc by LC-MS/MS based microdialysis method relative to control; format: functional
[17] = biological target: T3, 5-hydroxytryptamine receptor 6 (Homo sapiens, UniProt P50406); assay: Antagonist activity at recombinant human 5-HT6 receptor expressed in CHO cells assessed as inhibition of 5-HT stimulated cAMP accumulation after 4 hrs by luciferase reporter gene assay relative to control; format: functional, cell-based
In short: (§3)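 Stable CHO line expressing recombinant human 5-HT6 receptor with a pCRE-luciferase reporter, a nonradioactive cell-based format. Output is Kb (nM), the mean of duplicate experiments, with Imax (%) also reported.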

[18] = biological target: T3, 5-hydroxytryptamine receptor 6; assay: Antagonist activity at recombinant human 5-HT6 receptor expressed in CHO cells assessed as inhibition of 5-HT stimulated cAMP accumulation after 4 hrs by luciferase reporter gene assay; format: functional, cell-based; in short: as §3
[19] = biological target: T3, 5-hydroxytryptamine receptor 6; assay: Displacement of [3H]-LSD from recombinant human 5-HT6 receptor expressed in HEK293 cells after 60 mins; format: cell-based
Rattus norvegicus [20] = assay: Reversal of time-induced amnesia in Wistar rat at 1 to 3 mg/kg, sc administered 60 mins prior to testing measured for 3 mins by object recognition test; format: functional, organism-based

Cytochrome P450 2D6, sequence (P10635 whole entry): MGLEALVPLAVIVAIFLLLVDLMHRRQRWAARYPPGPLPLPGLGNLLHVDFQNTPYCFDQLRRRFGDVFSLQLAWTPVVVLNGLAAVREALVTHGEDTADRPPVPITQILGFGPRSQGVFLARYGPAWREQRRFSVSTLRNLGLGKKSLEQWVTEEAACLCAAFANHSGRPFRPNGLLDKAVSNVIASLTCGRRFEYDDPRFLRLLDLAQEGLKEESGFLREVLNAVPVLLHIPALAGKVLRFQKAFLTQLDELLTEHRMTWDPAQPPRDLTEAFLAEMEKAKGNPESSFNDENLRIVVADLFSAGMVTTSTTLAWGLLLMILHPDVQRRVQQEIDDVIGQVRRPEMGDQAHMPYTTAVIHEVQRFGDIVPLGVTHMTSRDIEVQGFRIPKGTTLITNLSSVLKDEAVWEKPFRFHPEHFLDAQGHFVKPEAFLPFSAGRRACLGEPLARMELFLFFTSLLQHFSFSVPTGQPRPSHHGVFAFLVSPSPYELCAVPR
Cytochrome P450 3A4, sequence (P08684 whole entry): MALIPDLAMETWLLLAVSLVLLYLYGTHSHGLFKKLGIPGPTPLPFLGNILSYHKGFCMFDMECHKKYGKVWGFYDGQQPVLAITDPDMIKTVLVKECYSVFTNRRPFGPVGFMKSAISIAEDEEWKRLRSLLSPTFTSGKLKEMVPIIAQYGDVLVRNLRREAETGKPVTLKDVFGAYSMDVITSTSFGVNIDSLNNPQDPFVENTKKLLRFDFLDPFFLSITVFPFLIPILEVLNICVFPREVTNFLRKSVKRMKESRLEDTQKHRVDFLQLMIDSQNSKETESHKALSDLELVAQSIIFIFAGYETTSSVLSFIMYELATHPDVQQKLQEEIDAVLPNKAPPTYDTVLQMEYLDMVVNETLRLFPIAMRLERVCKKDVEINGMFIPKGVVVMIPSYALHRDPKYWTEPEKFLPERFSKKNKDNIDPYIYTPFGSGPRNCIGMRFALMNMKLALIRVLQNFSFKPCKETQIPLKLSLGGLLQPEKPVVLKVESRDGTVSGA
T3 sequence (P50406 whole entry): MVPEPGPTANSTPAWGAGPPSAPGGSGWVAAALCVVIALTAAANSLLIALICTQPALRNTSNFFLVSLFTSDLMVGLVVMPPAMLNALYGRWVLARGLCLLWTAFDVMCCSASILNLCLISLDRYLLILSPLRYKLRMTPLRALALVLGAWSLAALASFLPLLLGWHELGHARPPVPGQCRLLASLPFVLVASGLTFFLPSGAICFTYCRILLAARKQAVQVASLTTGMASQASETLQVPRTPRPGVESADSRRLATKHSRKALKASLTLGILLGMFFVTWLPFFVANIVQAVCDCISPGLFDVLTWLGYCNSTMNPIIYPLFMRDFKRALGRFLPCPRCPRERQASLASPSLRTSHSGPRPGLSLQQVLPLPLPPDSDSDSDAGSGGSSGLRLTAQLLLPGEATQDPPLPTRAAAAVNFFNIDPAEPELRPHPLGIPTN
5-hydroxytryptamine receptor 4 (Homo sapiens), sequence (Q13639 whole entry): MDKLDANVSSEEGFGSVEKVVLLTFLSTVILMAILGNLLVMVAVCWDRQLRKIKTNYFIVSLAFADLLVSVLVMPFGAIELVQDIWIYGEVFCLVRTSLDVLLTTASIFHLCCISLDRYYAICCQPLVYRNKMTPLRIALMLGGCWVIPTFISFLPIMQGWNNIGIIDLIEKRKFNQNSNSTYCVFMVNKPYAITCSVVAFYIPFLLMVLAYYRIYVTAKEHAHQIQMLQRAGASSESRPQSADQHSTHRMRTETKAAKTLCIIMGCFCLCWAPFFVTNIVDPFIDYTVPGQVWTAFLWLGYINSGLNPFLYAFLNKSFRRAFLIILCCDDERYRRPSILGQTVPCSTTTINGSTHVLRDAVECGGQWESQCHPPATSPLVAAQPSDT
5-hydroxytryptamine receptor 7 (Rattus norvegicus), sequence (P32305 whole entry): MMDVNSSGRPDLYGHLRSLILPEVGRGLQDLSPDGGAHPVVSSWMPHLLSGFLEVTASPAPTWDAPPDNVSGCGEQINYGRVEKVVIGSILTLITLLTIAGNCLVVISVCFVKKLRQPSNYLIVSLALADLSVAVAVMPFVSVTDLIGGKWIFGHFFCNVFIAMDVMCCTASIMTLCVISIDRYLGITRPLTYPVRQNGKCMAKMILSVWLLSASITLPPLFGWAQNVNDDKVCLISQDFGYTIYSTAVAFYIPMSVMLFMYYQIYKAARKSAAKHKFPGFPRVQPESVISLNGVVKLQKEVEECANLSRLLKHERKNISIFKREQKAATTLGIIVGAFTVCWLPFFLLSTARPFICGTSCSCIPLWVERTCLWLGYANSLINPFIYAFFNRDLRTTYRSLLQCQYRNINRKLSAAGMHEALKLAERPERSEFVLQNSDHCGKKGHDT
5-hydroxytryptamine receptor 2A (Homo sapiens), sequence (P28223 whole entry): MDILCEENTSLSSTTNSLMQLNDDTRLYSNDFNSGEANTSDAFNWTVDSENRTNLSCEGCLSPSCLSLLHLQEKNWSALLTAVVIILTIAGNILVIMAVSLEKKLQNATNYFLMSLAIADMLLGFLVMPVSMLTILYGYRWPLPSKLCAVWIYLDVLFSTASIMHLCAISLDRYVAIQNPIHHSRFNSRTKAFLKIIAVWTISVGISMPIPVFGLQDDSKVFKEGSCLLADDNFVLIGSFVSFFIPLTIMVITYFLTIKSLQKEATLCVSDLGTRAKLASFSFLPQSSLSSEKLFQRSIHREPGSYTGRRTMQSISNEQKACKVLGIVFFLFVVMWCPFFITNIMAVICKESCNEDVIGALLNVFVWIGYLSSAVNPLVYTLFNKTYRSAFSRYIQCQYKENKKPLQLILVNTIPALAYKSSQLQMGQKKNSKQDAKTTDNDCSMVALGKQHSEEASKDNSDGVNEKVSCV

SMILES | Activity [1] | Cmax [2] [ng/mL] | Activity [3] | half-life [4] [h] | pIC50 (Cytochrome P450 2D6) | Activity [5] | Activity [7] | pIC50 (Cytochrome P450 3A4) | bioavailability [8] [%] | clearance [9] [mL/min/kg] | Activity [10] | Vd [12] [L/kg] | AUC(0-t) [13] [ng·h/mL] | Imax [17] [%] | Kb [18] [nM] | pKi [19] | also measured
CN1CCN(Cc2cn(S(=O)(=O)c3ccccc3)c3ccccc23)CC1.Cl.Cl | inactive | 1220 | inactive | 0.89 | < 5.00 | Active | inactive | < 5.00 | 21.4 | 14.9 | inactive | 1.2 | 2220 |  |  |  | Kp [6]: 0.82; Activity (Rattus norvegicus [11]): Active
COc1ccc2c(c1)c(CN1CCN(C)CC1)cn2S(=O)(=O)c1ccc(C(C)C)cc1.CS(=O)(=O)O.CS(=O)(=O)O | inactive | 56.4 | inactive | 1.12 | 4.48 | Active | inactive | 5.73 | 4.9 | 54 | inactive | 5.3 | 151 |  |  |  | 
COc1ccc2c(c1)c(CN1CCCN(C)CC1)cn2S(=O)(=O)c1ccc(C(C)C)cc1.Cl.Cl | inactive | 22 | inactive | 5.7 | 5.72 | Active | inactive | 5.66 |  |  | inactive | 49.5 |  |  |  |  | F (Rattus norvegicus [14]): 4%; AUCt (Rattus norvegicus [15]): 157 ng·h/mL
CC12CC3CC(C)(C1)CC(N)(C3)C2 [MEMANTINE] |  |  |  |  |  |  |  |  |  |  |  |  |  |  |  |  | Activity (Rattus norvegicus [16]): 1203%
COc1ccc2c(c1)c(CN1CCN(C)CC1)cn2S(=O)(=O)c1ccc(F)cc1.CS(=O)(=O)O.CS(=O)(=O)O | inactive | 55 | inactive | 2.52 | 4.90 |  | inactive | 5.77 | 13.5 | 92 | inactive | 19.2 | 249 |  |  |  | 
CC(C)c1ccc(S(=O)(=O)n2cc(CN3CCN(C)CC3)c3cc(F)ccc32)cc1.Cl.Cl | inactive | 1900 | inactive | 1.93 | 5.11 | Active | inactive | 5.85 | 91.4 | 19.5 | inactive | 3.2 | 7740 | 99 | 14 | 8.40 | Kp [6]: 0.95; Activity (Rattus norvegicus [11]): Active
COc1cccc2c1c(CN1CCN(C)CC1)cn2S(=O)(=O)c1ccc(C(C)C)cc1.Cl.Cl | inactive | 45.6 | inactive | 2.12 | 5.01 | Active | inactive |  | 10.7 | 65 | inactive | 6.1 | 138 | 98 | 9.8 | 7.94 | 
CN(C)CCCOc1ccc2[nH]nc(S(=O)(=O)c3cccc4ccccc34)c2c1 |  |  |  |  |  |  |  |  |  |  |  |  |  |  |  |  | Activity (Rattus norvegicus [20]): Active
CN1CCN(Cc2cn(S(=O)(=O)c3ccc(F)cc3)c3ccccc23)CC1 | inactive | 125 | inactive | 1.5 |  | Active | inactive |  | 17.5 | 75 | inactive | 6.3 | 221 | 98 | 12.3 | 8.06 | 
